Results: ChEMBL document CHEMBL1127345, “Synthesis, binding properties, and 18F labeling of fluorocarazolol, a high-affinity beta-adrenergic receptor antagonist” (J Med Chem, 1994)

Assays:
Mus musculus [1] = test: The in vivo tissue distribution of mouse brain with Propranolol preadministration in 90 min, value was fractional dose per fractional body weight of the organ; format: ADME, organism-based; settings: 1.5 h
Method in brief: (§1)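 Male CF-1 mice (25–30 g), anesthetised with 2 mg sodium pentobarbital ip 30 min before tracer. Where blocked, propranolol iv via tail vein (0.1 mL of […]; […]) about 30 min before tracer. Tracer given by tail vein, 0.1 mL at 1–2 mCi/mL. Mice killed by cervical dislocation at set times, organs weighed and counted. %ID/g × body weight/100 gives unitless uptake. Heart, brain, blood, lung, kidney, liver and bone n=5; average ± SD.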

Mus musculus [2] = test: The in vivo tissue distribution of mouse blood with Propranolol administration after 20 min, value was fractional dose per fractional body weight of the organ; format: ADME, organism-based; method in brief: as §1
Mus musculus [3] = test: The in vivo tissue distribution of mouse lung without Propranolol preadministration in 10 min, value was fractional dose per fractional body weight of the organ
Mus musculus [4] = test: The in vivo tissue distribution of mouse brain with Propranolol administration after 60 min, value was fractional dose per fractional body weight of the organ; format: ADME, organism-based; settings: 1 h; method in brief: as §1
Mus musculus [5] = test: The in vivo tissue distribution of mouse brain without Propranolol preadministration in 180 min, value was fractional dose per fractional body weight of the organ; settings: 3 h
Mus musculus [6] = test: The in vivo tissue distribution of mouse brain with Propranolol administration after 10 min, value was fractional dose per fractional body weight of the organ; format: ADME, organism-based; method in brief: as §1
Mus musculus [7] = test: The in vivo tissue distribution of mouse liver with Propranolol administration after 120 min, value was fractional dose per fractional body weight of the organ; format: ADME, organism-based; settings: 2 h; method in brief: as §1
Mus musculus [8] = test: The in vivo tissue distribution of mouse lung with Propranolol administration after 90 min, value was fractional dose per fractional body weight of the organ; format: ADME, organism-based; settings: 1.5 h
Method in brief: (§2)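 Male CF-1 mice (25–30 g) anaesthetised with 2 mg sodium pentobarbital ip; blocked group given 0.1 mL of […] propranolol iv via tail vein (200 μg, 6.6 mg/kg), tracer 30 min later. 0.1 mL of 1–2 mCi/mL [18F]-labelled enantiomer iv via tail vein; killed by cervical dislocation, organs weighed and counted against weighed standards. %ID/g × body weight/100 gives unitless uptake; five mice per point (heart, blood, lung, kidney, liver, bone); mean ± SD.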

Mus musculus [9] = test: The in vivo tissue distribution of mouse heart without Propranolol preadministration in 90 min, value was fractional dose per fractional body weight of the organ; settings: 1.5 h
Mus musculus [10] = test: The in vivo tissue distribution of mouse bone with Propranolol administration after 60 min, value was fractional dose per fractional body weight of the organ; format: ADME, organism-based, Bone element; settings: 1 h; method in brief: as §1
Mus musculus [11] = test: The in vivo tissue distribution of mouse heart with Propranolol administration after 180 min, value was fractional dose per fractional body weight of the organ; format: ADME, organism-based; settings: 3 h
Method in brief: (§3)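 Male CF-1 mice (25–30 g), given 2 mg sodium pentobarbital ip 30 min before tracer. Blocked groups received propranolol iv by tail vein, 0.1 mL of 1 mg/mL. About 30 min later, 0.1 mL of [18F]tracer (1–2 mCi/mL) was injected by tail vein. Mice were killed by cervical dislocation at set times, and organs were weighed and counted. Uptake is %ID/g × body weight/100, average ± SD; n=5 for heart, brain, blood, lung, kidney, liver and bone.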

Mus musculus [12] = test: The in vivo tissue distribution of mouse bone with Propranolol preadministration in 20 min, value was fractional dose per fractional body weight of the organ; format: ADME, organism-based, Bone element; method in brief: as §1
Mus musculus [13] = test: The in vivo tissue distribution of mouse bone with Propranolol administration after 10 min, value was fractional dose per fractional body weight of the organ; format: ADME, organism-based, Bone element; method in brief: as §1
Mus musculus [14] = test: The in vivo tissue distribution of mouse liver without Propranolol preadministration in 180 min, value was fractional dose per fractional body weight of the organ; settings: 3 h
Mus musculus [15] = test: The in vivo tissue distribution of mouse bone without Propranolol preadministration in 10 min, value was fractional dose per fractional body weight of the organ
Mus musculus [16] = test: The in vivo tissue distribution of mouse kidney with Propranolol administration after 60 min, value was fractional dose per fractional body weight of the organ; format: ADME, organism-based; settings: 1 h; method in brief: as §2
Mus musculus [17] = test: The in vivo tissue distribution of mouse bone with Propranolol preadministration in 40 min, value was fractional dose per fractional body weight of the organ; format: ADME, organism-based, Bone element; method in brief: as §1
Mus musculus [18] = test: The in vivo tissue distribution of mouse liver with Propranolol administration after 60 min, value was fractional dose per fractional body weight of the organ; format: ADME, organism-based; settings: 1 h; method in brief: as §2
Mus musculus [19] = test: The in vivo tissue distribution of mouse kidney with Propranolol administration after 10 min, value was fractional dose per fractional body weight of the organ; format: ADME, organism-based; method in brief: as §3
Mus musculus [20] = test: The in vivo tissue distribution of mouse bone without Propranolol preadministration in 180 min, value was fractional dose per fractional body weight of the organ; settings: 3 h
Mus musculus [21] = test: The in vivo tissue distribution of mouse brain with Propranolol administration after 20 min, value was fractional dose per fractional body weight of the organ; format: ADME, organism-based; method in brief: as §1
Mus musculus [22] = test: The in vivo tissue distribution of mouse brain without Propranolol preadministration in 10 min, value was fractional dose per fractional body weight of the organ
Mus musculus [23] = test: The in vivo tissue distribution of mouse lung with Propranolol administration after 180 min, value was fractional dose per fractional body weight of the organ; format: ADME, organism-based; settings: 3 h; method in brief: as §1
Mus musculus [24] = test: The in vivo tissue distribution of mouse lung with Propranolol administration after 40 min, value was fractional dose per fractional body weight of the organ; format: ADME, organism-based; method in brief: as §2
Mus musculus [25] = test: The in vivo tissue distribution of mouse brain without Propranolol preadministration in 60 min, value was fractional dose per fractional body weight of the organ; settings: 1 h
Mus musculus [26] = test: The in vivo tissue distribution of mouse heart with Propranolol administration after 20 min, value was fractional dose per fractional body weight of the organ; format: ADME, organism-based; method in brief: as §1
Mus musculus [27] = test: The in vivo tissue distribution of mouse kidney without Propranolol preadministration in 10 min, value was fractional dose per fractional body weight of the organ
Mus musculus [28] = test: The in vivo tissue distribution of mouse liver with Propranolol administration after 90 min, value was fractional dose per fractional body weight of the organ; format: ADME, organism-based; settings: 1.5 h; method in brief: as §3
Mus musculus [29] = test: The in vivo tissue distribution of mouse brain with Propranolol administration after 180 min, value was fractional dose per fractional body weight of the organ; format: ADME, organism-based; settings: 3 h; method in brief: as §3
Mus musculus [30] = test: The in vivo tissue distribution of mouse bone without Propranolol preadministration in 120 min, value was fractional dose per fractional body weight of the organ; settings: 2 h
Mus musculus [31] = test: The in vivo tissue distribution of mouse blood with Propranolol preadministration in 10 min, value was fractional dose per fractional body weight of the organ; format: ADME, organism-based
Method in brief: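 Male CF-1 mice, 25–30 g, anesthetized with 2 mg sodium pentobarbital ip. Propranolol pretreatment was 0.1 mL of 1 mg/mL iv by tail vein. About 30 min later, 0.1 mL of 1–2 mCi/mL [18F]tracer was given by tail vein. Mice were killed by cervical dislocation at set times. Organs were weighed and counted against weighed dose standards. %ID/g × body weight/100 gave fractional dose per fractional body weight. Blood and heart n=5.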

Row | SMILES | Dose/organ (Mus musculus [1]) | Dose/organ (Mus musculus [2]) | Dose/organ (Mus musculus [3]) | Dose/organ (Mus musculus [4]) | Dose/organ (Mus musculus [5]) | Dose/organ (Mus musculus [6]) | Dose/organ (Mus musculus [7]) | Dose/organ (Mus musculus [8]) | Dose/organ (Mus musculus [9]) | Dose/organ (Mus musculus [10]) | Dose/organ (Mus musculus [11]) | Dose/organ (Mus musculus [12]) | Dose/organ (Mus musculus [13]) | Dose/organ (Mus musculus [14]) | Dose/organ (Mus musculus [15]) | Dose/organ (Mus musculus [16]) | Dose/organ (Mus musculus [17]) | Dose/organ (Mus musculus [18]) | Dose/organ (Mus musculus [19]) | Dose/organ (Mus musculus [20]) | other results
1 | CC(C[18F])NC[C@H](O)COc1cccc2[nH]c3ccccc3c12 (some centres not stated) | 0.8 | 0.43 | 6.4 | 0.25 | 0.67 | 1.23 | 0.66 | 1.06 | 0.61 | 1.1 | 0.15 | 0.65 | 0.72 | 0.88 | 0.65 | 1.28 | 0.71 | 1.17 | 4.18 | 1.9 | Dose/organ (Mus musculus [21]): 0.78; Dose/organ (Mus musculus [22]): 1.18; Dose/organ (Mus musculus [23]): 0.72; Dose/organ (Mus musculus [24]): 1.98; Dose/organ (Mus musculus [25]): 0.81; Dose/organ (Mus musculus [26]): 0.63; Dose/organ (Mus musculus [27]): 4.18; Dose/organ (Mus musculus [28]): 1.39; Dose/organ (Mus musculus [29]): 0.09; Dose/organ (Mus musculus [30]): 1.08; Dose/organ (Mus musculus [31]): 0.56
2 | CC(C[18F])NC[C@@H](O)COc1cccc2[nH]c3ccccc3c12 (some centres not stated) | 0.35 | 0.57 | 8.13 | 0.62 | 0.08 | 1.04 | 0.94 | 1.03 | 0.46 | 1.15 | 0.1 | 0.93 | 0.67 | 0.78 | 0.67 | 1.67 | 0.95 | 1.61 | 5.1 | 1.25 | Dose/organ (Mus musculus [21]): 1.22; Dose/organ (Mus musculus [22]): 0.82; Dose/organ (Mus musculus [23]): 0.26; Dose/organ (Mus musculus [24]): 2; Dose/organ (Mus musculus [25]): 0.37; Dose/organ (Mus musculus [26]): 0.85; Dose/organ (Mus musculus [27]): 4.6; Dose/organ (Mus musculus [28]): 1.17; Dose/organ (Mus musculus [29]): 0.06; Dose/organ (Mus musculus [30]): 0.78; Dose/organ (Mus musculus [31]): 0.57
